Values after ≈ are worked out from the molar mass of the structure shown.
Assays:
[1] = biological target: Cyclin-dependent kinase 2 (Homo sapiens) (UniProt P24941); assay: Inhibition of wild-type human full length CDK2 (M1 to L298 residues) expressed in bacterial expression system assessed as remaining activity at 1 uM by Kinomescan method relative to control
In short: (§1)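 KINOMEscan competition binding panel run with inhibitor at 1 μM; read-out is remaining kinase activity (percent of control).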

[2] = biological target: T1, Dual specificity tyrosine-phosphorylation-regulated kinase 1A (Homo sapiens, UniProt Q13627); assay: Displacement of Kinase tracer 236 from biotinylated DYRK1A (unknown origin) expressed in Escherichia coli BL21 (DE3) incubated for 1.5 hrs by TR-FRET assay
[3] = biological target: Dual specificity protein kinase CLK2 (Homo sapiens) (UniProt P49760); assay: Inhibition of wild-type human partial length CLK2 (D144 to R498 residues) expressed in bacterial expression system assessed as remaining activity at 1 uM by Kinomescan method relative to control; in short: as §1
[4] = Thermodynamic solubility of the compound at pH 6.8; assay type: physicochemical; conditions: buffer, read-out: Therm_solubility
In short: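 Thermodynamic solubility measured at pH 6.8 in a single experiment, reported in […].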

[5] = Metabolic stability in rat liver microsomes; assay type: ADME, Microsome; conditions: read-out: Stabilty
[6] = biological target: Dual specificity protein kinase CLK3 (Homo sapiens) (UniProt P49761); assay: Inhibition of wild-type human full length CLK3 (M1 to R490 residues) expressed in bacterial expression system assessed as remaining activity at 1 uM by Kinomescan method relative to control; in short: as §1
[7] = biological target: Dual specificity protein kinase CLK1 (Homo sapiens, UniProt P49759); assay: Inhibition of wild-type human full length CLK1 (M1 to I484 residues) expressed in bacterial expression system assessed as remaining activity at 1 uM by Kinomescan method relative to control; in short: as §1
[8] = biological target: T1, Dual specificity tyrosine-phosphorylation-regulated kinase 1A; assay: Binding affinity to biotinylated DYRK1A (unknown origin) expressed in Escherichia coli BL21 (DE3) assessed as dissociation constant measured up to 5 min by SPR method
[9] = Metabolic stability in human liver microsomes; assay type: ADME, Microsome; conditions: read-out: Stabilty
[10] = biological target: Glycogen synthase kinase-3 beta (Homo sapiens) (UniProt P49841); assay: Inhibition of wild-type human full length GSK3B (M1 to T433 residues) expressed in mammalian expression system assessed as remaining activity at 1 uM by Kinomescan method relative to control; in short: as §1
[11] = biological target: T2, Dual specificity tyrosine-phosphorylation-regulated kinase 2 (Homo sapiens) (UniProt Q92630); assay: Inhibition of wild-type human full length DYRK2 (M1 to S528 residues) expressed in mammalian expression system assessed as remaining activity at 1 uM by Kinomescan method relative to control; in short: as §1
T2 sequence (whole entry): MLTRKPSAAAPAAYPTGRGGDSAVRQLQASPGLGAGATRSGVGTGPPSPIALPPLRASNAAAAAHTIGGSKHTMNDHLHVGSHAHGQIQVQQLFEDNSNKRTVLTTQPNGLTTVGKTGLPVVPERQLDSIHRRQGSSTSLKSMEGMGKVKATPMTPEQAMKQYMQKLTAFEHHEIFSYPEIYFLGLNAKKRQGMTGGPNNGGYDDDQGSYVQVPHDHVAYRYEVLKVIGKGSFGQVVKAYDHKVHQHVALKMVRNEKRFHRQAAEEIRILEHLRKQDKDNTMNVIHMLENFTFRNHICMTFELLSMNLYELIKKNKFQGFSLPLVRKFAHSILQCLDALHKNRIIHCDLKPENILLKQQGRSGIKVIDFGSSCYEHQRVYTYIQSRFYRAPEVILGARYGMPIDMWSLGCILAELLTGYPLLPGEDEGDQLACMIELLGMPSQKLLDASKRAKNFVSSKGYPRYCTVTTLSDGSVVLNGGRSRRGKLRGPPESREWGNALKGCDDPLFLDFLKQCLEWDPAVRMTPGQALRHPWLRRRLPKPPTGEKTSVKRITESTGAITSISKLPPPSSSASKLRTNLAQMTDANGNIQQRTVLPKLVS

[12] = biological target: Dual specificity tyrosine-phosphorylation-regulated kinase 1B (Homo sapiens) (UniProt Q9Y463); assay: Inhibition of wild-type human full length DYRK1B (M1 to S629 residues) expressed in bacterial expression system assessed as remaining activity at 1 uM by Kinomescan method relative to control; in short: as §1
[13] = biological target: T1, Dual specificity tyrosine-phosphorylation-regulated kinase 1A; assay: Inhibition of human DYRK1A-mediated tau phosphorylation expressed in HEK293 cells incubated for 2 hrs by ELISA; assay type: cell-based

Dual specificity protein kinase CLK3 (Homo sapiens), sequence (P49761 whole entry, looked up, the tested form may be a part): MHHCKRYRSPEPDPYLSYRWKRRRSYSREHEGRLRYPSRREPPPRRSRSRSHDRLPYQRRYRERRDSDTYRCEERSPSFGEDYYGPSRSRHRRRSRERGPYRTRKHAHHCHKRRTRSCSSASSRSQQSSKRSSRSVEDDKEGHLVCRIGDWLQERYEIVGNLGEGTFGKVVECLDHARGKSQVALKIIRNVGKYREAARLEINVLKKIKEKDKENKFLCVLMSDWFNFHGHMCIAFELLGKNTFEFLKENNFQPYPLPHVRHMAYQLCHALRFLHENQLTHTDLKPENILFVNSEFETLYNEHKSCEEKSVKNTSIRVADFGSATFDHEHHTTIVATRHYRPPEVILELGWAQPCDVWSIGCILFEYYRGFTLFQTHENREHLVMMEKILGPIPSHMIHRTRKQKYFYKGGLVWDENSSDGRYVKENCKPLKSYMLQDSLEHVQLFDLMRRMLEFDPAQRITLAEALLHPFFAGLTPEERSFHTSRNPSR
Glycogen synthase kinase-3 beta (Homo sapiens), sequence (P49841 whole entry, looked up, the tested form may be a part): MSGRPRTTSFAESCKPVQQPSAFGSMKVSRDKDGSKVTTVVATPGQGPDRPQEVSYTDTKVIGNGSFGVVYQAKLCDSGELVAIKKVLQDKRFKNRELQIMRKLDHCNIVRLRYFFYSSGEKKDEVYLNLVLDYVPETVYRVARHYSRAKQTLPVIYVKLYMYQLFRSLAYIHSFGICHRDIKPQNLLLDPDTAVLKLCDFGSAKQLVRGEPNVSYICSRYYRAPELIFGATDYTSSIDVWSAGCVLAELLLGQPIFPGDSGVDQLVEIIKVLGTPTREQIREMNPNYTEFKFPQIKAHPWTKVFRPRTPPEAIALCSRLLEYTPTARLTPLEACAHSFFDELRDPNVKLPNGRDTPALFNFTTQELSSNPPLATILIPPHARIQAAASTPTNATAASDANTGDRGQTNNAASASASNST
Dual specificity protein kinase CLK1, sequence (P49759 whole entry, looked up, the tested form may be a part): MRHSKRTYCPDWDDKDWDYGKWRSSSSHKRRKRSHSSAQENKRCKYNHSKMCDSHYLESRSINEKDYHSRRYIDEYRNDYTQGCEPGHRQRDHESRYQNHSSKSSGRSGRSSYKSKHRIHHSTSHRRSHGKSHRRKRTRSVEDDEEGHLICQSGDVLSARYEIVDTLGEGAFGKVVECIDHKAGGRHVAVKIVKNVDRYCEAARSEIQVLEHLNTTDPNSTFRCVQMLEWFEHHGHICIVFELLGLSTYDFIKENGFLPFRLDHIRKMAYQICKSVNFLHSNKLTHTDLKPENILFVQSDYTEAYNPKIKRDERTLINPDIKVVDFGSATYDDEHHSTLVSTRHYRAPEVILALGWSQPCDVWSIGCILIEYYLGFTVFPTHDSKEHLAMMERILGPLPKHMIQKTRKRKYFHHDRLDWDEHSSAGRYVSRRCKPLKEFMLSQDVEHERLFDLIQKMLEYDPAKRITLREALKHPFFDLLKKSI
Dual specificity tyrosine-phosphorylation-regulated kinase 1B (Homo sapiens), sequence (Q9Y463 whole entry, looked up, the tested form may be a part): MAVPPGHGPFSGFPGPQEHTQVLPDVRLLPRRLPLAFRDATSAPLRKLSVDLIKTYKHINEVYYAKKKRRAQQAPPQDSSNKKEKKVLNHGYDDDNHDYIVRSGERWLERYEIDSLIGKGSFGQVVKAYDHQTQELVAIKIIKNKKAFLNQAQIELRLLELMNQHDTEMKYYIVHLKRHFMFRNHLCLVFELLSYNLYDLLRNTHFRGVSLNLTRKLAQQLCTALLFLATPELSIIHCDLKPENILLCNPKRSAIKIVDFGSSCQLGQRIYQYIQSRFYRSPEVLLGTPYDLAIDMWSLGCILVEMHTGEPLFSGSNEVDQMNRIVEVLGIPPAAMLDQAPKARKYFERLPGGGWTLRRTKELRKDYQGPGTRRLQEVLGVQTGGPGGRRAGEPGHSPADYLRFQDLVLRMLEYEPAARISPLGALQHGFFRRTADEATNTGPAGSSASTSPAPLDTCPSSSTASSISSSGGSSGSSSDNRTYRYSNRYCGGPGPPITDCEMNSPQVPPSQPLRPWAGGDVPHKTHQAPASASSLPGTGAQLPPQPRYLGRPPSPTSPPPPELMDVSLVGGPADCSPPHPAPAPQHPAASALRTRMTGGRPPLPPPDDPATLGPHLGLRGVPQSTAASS
Dual specificity protein kinase CLK2 (Homo sapiens), sequence (P49760 whole entry, looked up, the tested form may be a part): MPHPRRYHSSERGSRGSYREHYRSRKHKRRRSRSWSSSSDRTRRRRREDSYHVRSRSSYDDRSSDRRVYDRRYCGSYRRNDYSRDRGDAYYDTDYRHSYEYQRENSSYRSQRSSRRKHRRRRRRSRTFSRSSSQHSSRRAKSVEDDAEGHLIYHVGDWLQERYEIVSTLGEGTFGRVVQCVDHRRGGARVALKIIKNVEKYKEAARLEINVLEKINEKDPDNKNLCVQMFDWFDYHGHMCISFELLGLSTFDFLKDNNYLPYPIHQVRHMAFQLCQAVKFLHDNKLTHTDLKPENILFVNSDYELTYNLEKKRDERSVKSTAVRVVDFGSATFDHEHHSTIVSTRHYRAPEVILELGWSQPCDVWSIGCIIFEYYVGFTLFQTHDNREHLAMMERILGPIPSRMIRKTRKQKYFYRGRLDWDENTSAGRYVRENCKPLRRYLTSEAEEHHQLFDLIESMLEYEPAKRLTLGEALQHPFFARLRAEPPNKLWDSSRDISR

Work on `c1cnn2ncc(-c3ccnc(N4CCC45COC5)n3)c2c1` yielded an Activity [1] of 100%, an IC50 [2] of 0.0794 µM and an Activity [3] of 13%. The solubility thermodynamic [4] was 60 µg/mL (≈ 204 µM), the microsomal CLint [5] was 119 µL/min/mg and the Activity [6] was 54%. It also gave an Activity [7] of 33%, a Kd [8] of 0.064 µM and a microsomal CLint [9] of 126 µL/min/mg. The Activity [10] was 75%, the Activity [11] was 11% and the Activity [12] was 8.3%.

In the case of `CN(C)c1ncc(F)c(-c2cnn3ncccc23)n1`, the Activity [1] is reported as 100%, the IC50 [2] is reported as 0.0575 µM and the IC50 [13] is reported as 0.25 µM. For the same compound, the Activity [3] was 54%, the solubility thermodynamic [4] was 30 µg/mL (≈ 116 µM) and the microsomal CLint [5] was 983 µL/min/mg. The Activity [6] was 84%, the Activity [7] was 53% and the Kd [8] was 0.012 µM. For the same compound, the microsomal CLint [9] was 697 µL/min/mg, the Activity [10] was 93% and the Activity [11] was 55%. For the same compound, the Activity [12] was 71%.

From ChEMBL document CHEMBL4808225, “Discovery and Characterization of Selective and Ligand-Efficient DYRK Inhibitors” (J Med Chem, 2021)
